According to ChEMBL document CHEMBL2176901, “Pyrrolo[3,4-h]quinolinones a new class of photochemotherapeutic agents” (Bioorg Med Chem, 2011):

Tests used:
Assay type in all cases: functional, cell-based
[1] = Phototoxicity in 3.75 J/cm'2 UV-A irradiated human NCTC-2544 cells after 72 hrs by MTT assay; conditions: NCTC-2544, light or radiation study
How it was run: (§1)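 Seeded at 5 × 10³ cells/well with 10% FBS: MCF-7 and NCTC-2544 in DMEM, LoVo in Ham's F12. Pre-incubated 18 h at 37 °C, 5% CO2. Compound (DMSO stock diluted in HBSS pH 7.2) was applied for 30 min at 37 °C, then UV-A irradiation (mainly 365 nm, 4.0 mW/cm²). Medium was restored for 72 h before MTT. IC50 is the mean ± SEM of three experiences.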

[2] = tested on: MCF7; experiment: Phototoxicity in 2.5 J/cm'2 UV-A irradiated human MCF7 cells after 72 hrs by MTT assay; conditions: MCF7, light or radiation study
How it was run: (§2)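 HL-60 and Jurkat (8×10³/well, RPMI-1640) and MCF-7, LoVo, NCTC-2544 (5×10³/well; DMEM or Ham's F12) preincubated 18 h at 37 °C, 5% CO₂. Compound in DMSO diluted in HBSS pH 7.2, 30 min at 37 °C, then UV-A at 2.5 or 3.75 J/cm². Medium replaced, 72 h incubation, MTT read-out. IC50 as mean ± SEM of three experiments.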

[3] = tested on: Jurkat; experiment: Phototoxicity in 2.5 J/cm'2 UV-A irradiated human Jurkat cells after 72 hrs by MTT assay; conditions: light or radiation study; how it was run: as §2
[4] = tested on: Jurkat; experiment: Phototoxicity in 3.75 J/cm'2 UV-A irradiated human Jurkat cells after 72 hrs by MTT assay; conditions: light or radiation study
How it was run: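 Jurkat cells (8 × 10³/well) in RPMI-1640 with 10% FBS, held 18 h at 37 °C, 5% CO2. Compound stock in DMSO was diluted in HBSS pH 7.2 and added for 30 min at 37 °C. Cells were UV-A irradiated (lamp mainly 365 nm, 4.0 mW/cm²), then returned to medium for 72 h. MTT readout. IC50 is the mean ± SEM of three experiences.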

[5] = tested on: LoVo; experiment: Phototoxicity in 2.5 J/cm'2 UV-A irradiated human LoVo cells after 72 hrs by MTT assay; conditions: light or radiation study; how it was run: as §2
[6] = tested on: LoVo; experiment: Phototoxicity in 3.75 J/cm'2 UV-A irradiated human LoVo cells after 72 hrs by MTT assay; conditions: light or radiation study; how it was run: as §1
[7] = tested on: HL-60; experiment: Phototoxicity in 2.5 J/cm'2 UV-A irradiated human HL60 cells after 72 hrs by MTT assay; conditions: HL-60, light or radiation study; how it was run: as §2
[8] = Phototoxicity in 2.5 J/cm'2 UV-A irradiated human NCTC-2544 cells after 72 hrs by MTT assay; conditions: NCTC-2544, light or radiation study; how it was run: as §2
[9] = tested on: HL-60; experiment: Phototoxicity in 3.75 J/cm'2 UV-A irradiated human HL60 cells after 72 hrs by MTT assay; conditions: HL-60, light or radiation study; how it was run: as §2
[10] = tested on: MCF7; experiment: Phototoxicity in 3.75 J/cm'2 UV-A irradiated human MCF7 cells after 72 hrs by MTT assay; conditions: MCF7, light or radiation study; how it was run: as §1

SMILES	IC50 [1] [µM]	IC50 [2] [µM]	IC50 [3] [µM]	IC50 [4] [µM]	IC50 [5] [µM]	IC50 [6] [µM]	IC50 [7] [µM]	IC50 [8] [µM]	IC50 [9] [µM]	IC50 [10] [µM]
Cc1c2c(cn1C)CCc1cc(S(=O)(=O)c3ccccc3)c(=O)[nH]c1-2	> 20	> 20	> 20	> 20	> 20	> 20	> 20	> 20	> 20	> 20
CCOC(=O)c1[nH]c(C)c2c1CCc1cc(S(=O)(=O)c3ccccc3)c(=O)n(C)c1-2	> 20	> 20	> 20	12.5	> 20	13.2	> 20	> 20	5.8	> 20
Cc1[nH]c(C(=O)O)c2c1-c1[nH]c(=O)c(S(=O)(=O)c3ccccc3)cc1CC2	> 20	> 20	> 20	> 20	> 20	> 20	> 20	> 20	> 20	> 20
CCOC(=O)c1c2c(c(C)n1Cc1ccccc1)-c1c(cc(S(=O)(=O)c3ccccc3)c(=O)n1C)CC2	14.3	> 20	2.9	1.3	12.1	8.7	5.4	> 20	2.6	14.4
O=c1ccc2ccc3occc3c2o1 [ANGELICIN]	0.9	–	–	–	4	1.1	–	4.2	–	–
Cc1c2c(c(C(=O)O)n1C)CCc1cc(S(=O)(=O)c3ccccc3)c(=O)[nH]c1-2	> 20	> 20	> 20	> 20	> 20	> 20	> 20	> 20	> 20	> 20
CCOC(=O)c1[nH]c(C)c2c1CCc1cc(S(=O)(=O)c3ccccc3)c(=O)[nH]c1-2	15	> 20	18	10	17.5	13.6	13.7	> 20	9.1	> 20
O=c1[nH]c2c(cc1S(=O)(=O)c1ccccc1)CCc1cn(-c3ccccc3)cc1-2	> 20	> 20	> 20	7.4	> 20	> 20	12.2	> 20	8	> 20
CCOC(=O)c1c2c(c(C)n1C)-c1[nH]c(=O)c(S(=O)(=O)c3ccccc3)cc1CC2	6.2	10	2	1.4	7.9	4	3.6	10.1	1.8	5.1
Cn1c2c(cc(S(=O)(=O)c3ccccc3)c1=O)CCc1cn(-c3ccccc3)cc1-2	> 20	> 20	> 20	> 20	> 20	> 20	> 20	> 20	> 20	> 20
Cn1c2c(cc(S(=O)(=O)c3ccccc3)c1=O)CCc1cn(Cc3ccccc3)cc1-2	5.8	6.6	3.6	2.5	3.9	2.8	4.4	8.2	2.8	3.7
Cn1cc2c(c1)-c1c(cc(S(=O)(=O)c3ccccc3)c(=O)n1C)CC2	> 20	> 20	> 20	> 20	> 20	> 20	> 20	> 20	> 20	> 20
